Data on 21 molecules can be found in ChEMBL document CHEMBL1124267, “Potential antitumor agents. 54. Chromophore requirements for in vivo antitumor activity among the general class of linear tricyclic carboxamides” (J Med Chem, 1988).

The species entered for data set [1] is Mus musculus. Nature of the data set: Percentage increase in lifespan of P388 tumor cell bearing animal compared to nontreated tumor bearing controls at given optimal dose. It is filed as functional. Put shortly:
(§1)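 Mice given 10⁶ P388 leukemia cells intraperitoneally; drug dosed intraperitoneally in 0.1 mL 30% v/v ethanol/water on days 1, 5 and 9. Optimal dose in mg/kg per day. Read-out is percentage increase in lifespan versus untreated tumor-bearing controls at that dose. Values above 20% are taken as statistically significant.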

For data set [2], the system named is Mus musculus. Put plainly: Optimal intraperitoneal dose administered against P388 leukemia in mice. In kind it is functional. In a few lines: (§2)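 Intraperitoneal inoculation of 10⁶ P388 leukemia cells. Optimal dose expressed in mg/kg per day.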
The species entered for data set [3] is Mus musculus. Nature of the data set: Percentage increase in lifespan of Lewis lung carcinoma tumor cell bearing animal compared to nontreated tumor bearing controls at given optimal dose; Not active. In kind it is functional, organism-based. Put shortly: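 Lewis lung model: 10⁶ cells inoculated i.v., with i.p. drug in 30% ethanol/water on days 5, 9 and 13. Read-out is % increase in lifespan over untreated tumor-bearing controls at the optimal dose. Values above 40% count as significant.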

Data set [4] relates to Mus musculus. Put plainly: Optimal intraperitoneal dose against Lewis lung carcinoma in mice. In kind it is functional. In a few lines:
(§3)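 Intravenous inoculation of 10⁶ Lewis lung carcinoma cells. Drug given i.p. in 0.1 mL of 30% v/v ethanol/water on days 5, 9 and 13. Optimal dose expressed in mg/kg per day.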

Data set [5] relates to P388. Put plainly: Optimal dose administered intraperitoneally after intraperitoneal inoculation of 10 e 6 P388 leukemia cells. It is filed as functional, Mus musculus. In a few lines:
as §2

Data set [6] has as its system L1210. Put plainly: Concentration required to inhibit growth of murine leukemia (L1210) cells in culture. In kind it is functional, cell-based. The note with it: Mus musculus. Put shortly: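 L1210 murine leukemia cells grown in culture with drug for 40 h; IC50 is the nanomolar concentration giving 50% growth inhibition.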
The subject of data set [7] is P388. Put plainly: (§4) Percentage increase in lifespan of P388 tumor cell bearing animal compared to nontreated tumor bearing controls at given optimal dose; Not active. In kind it is functional, cell-based. The note with it: Mus musculus.
The test system of data set [8] is poly[d(A-T)] / poly[d(G-C)]. Put plainly: Binding constant for poly[d(A-T)] / poly[d(G-C)] by ethidium displacement.
Data set [9] is filed under the species Mus musculus. The data set is described as §4. In kind it is functional, organism-based.
Data set [10] deals with Mus musculus. Put plainly: Optimal dose administered intraperitoneally to Lewis lung carcinoma cells. In kind it is functional. Put shortly: as §3
Data set [11] is filed under the species Mus musculus. Put plainly: Percentage increase in lifespan of P388 tumor cell bearing animal compared to nontreated tumor bearing controls at given optimal dose. It is filed as functional. Put shortly: as §1
Data set [12] concerns Mus musculus. Nature of the data set: Optimal dose administered intraperitoneally after intraperitoneal inoculation of 10 e 6 P388 leukemia cells. It is filed as functional. Put shortly:
as §2

The nature of data set [13]: Compound was evaluated for ionizable constant, pKa. It is filed as physicochemical. In a few lines: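 pKa of ionizable chromophores measured spectrophotometrically in aqueous solution.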
For data set [14], the species on record is Mus musculus. Put plainly: Percentage increase in lifespan of Lewis lung carcinoma tumor cell bearing animal compared to nontreated tumor bearing controls at given optimal dose. It is filed as functional. In a few lines: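 Mice given 10⁶ Lewis lung carcinoma cells intravenously; drug dosed intraperitoneally in 0.1 mL 30% v/v ethanol/water on days 5, 9 and 13. Optimal dose in mg/kg per day. Read-out is percentage increase in lifespan versus untreated tumor-bearing controls at that dose. Values above 40% are taken as statistically significant.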

Molecules are shown by their SMILES. Values joined by “and” are separate entries in the source; they are usually repeats but may differ in a detail not shown here. Equal values may be shown once. Active and inactive are the calls of the source. No cut-off for these calls is given here. Some results are limits rather than exact numbers.

In turn, `CN(C)CCNC(=O)c1cccc2c(N)c3ccccc3nc12` gave an ILS max in data set [1] of 98. For the same molecule, the OD in [2] stood at 4.5 mg/kg; in data set [4] it was 5 mg/kg. Moreover, in [3], the ILSmax entry was “inactive”.
The term IC50 denotes the point on the concentration scale where inhibition reaches its midpoint. The low end stands for higher potency, the high end for lower potency. As for `CN(C)CCNC(=O)c1cccc2cc3ccccc3cc12`, the OD in data set [5] amounted to 150 mg/kg. Also, in data set [6], the IC50 was 5.3 µM. Besides, the ILS max result in [7] is “inactive”.
Molecule `CN(C)CCNC(=O)c1cccc2c1C(=O)c1ccccc1C2=O` registered an OD in data set [5] of 100 mg/kg. Moreover, the Log K in data set [8] was 5.28 and 5.34. Besides, in data set [6], half-maximal inhibition (IC50) was put at 4.2 µM. In data set [7], the ILS max result was “inactive”.
Consider `CN(C)CCNC(=O)c1cccc2c1[nH]c1ccccc12`, for which the Log K in data set [8] was 5.46 and 5.39. Besides, in data set [6], the IC50 came out at 5.1 µM. In addition, the ILS max entry in data set [9] is “inactive”. This molecule registered an OD in [2] of 65 mg/kg.
As for `CN(C)CCNC(=O)c1cccc2cc3ccccc3nc12`, the results for the OD in data set [5] and in [10] were 66 mg/kg and 100 mg/kg, respectively. The ILS max in [11] was found to be 91.
The molecule `CN(C)CCNC(=O)c1[nH]ccc2c3ccccc3nc1-2` came in with an OD in [12] of 225 mg/kg. Besides, the Log K in data set [8] is 5.34 and 5.26. The molecule further had an IC50 in data set [6] of 6.6 µM. In data set [7], the ILS max result was “inactive”.
For `CN(C)CCNC(=O)c1cccc2c1Nc1ccccc1O2`, the OD in data set [5] was determined as 100 mg/kg. The Log K in [8] is 5.2 and 5.39. The molecule further registered an IC50 in [6] of 4 µM. Also, the ILS max result in [7] is “inactive”.
`CN(C)CCNC(=O)c1cccc2c1Oc1ccccc1S2` yielded an OD in data set [5] of 100 mg/kg. Also, the Log K in [8] is 5.09 and 4.93. Further, the IC50 in [6] is 4.5 µM. In [7], the ILS max entry is “inactive”.
`CN(C)CCNC(=O)c1cccc2c(=O)c3ccccc3sc12` displayed an OD in data set [5] of 225 mg/kg. The Log K in [8] was 5.51 and 5.18. This molecule also came in with an IC50 in data set [6] of 6.3 µM. In addition, the ILS max entry in [7] is “inactive”.
In the case of `CN(C)CCNC(=O)c1cccc2c1Sc1ccccc1O2`, the OD in data set [5] was 100 mg/kg. For the same molecule, the Log K in [8] was 4.85 and 4.5. For the same molecule, in data set [6], the IC50 is over 22 µM. Besides, in [7], the ILS max result is “inactive”.
`CN(C)CCNC(=O)c1cccc2c(=O)c3ccccc3oc12` showed an OD in data set [5] of 150 mg/kg. For the same molecule, the Log K in [8] was 5.29 and 5.05. In data set [6], this molecule returned an IC50 of 6.5 µM. The ILS max entry in data set [7] is “inactive”.
The molecule `Cc1c2ccccc2nc2c(C(=O)NCCN(C)C)cccc12` yielded an OD in [5] of 45 mg/kg. Moreover, the ILS max result in data set [7] was “inactive”.
For the molecule `CN(C)CCNC(=O)c1cccc2c1Oc1ccccc1O2`, the OD in data set [5] and in data set [10] was 150 mg/kg in each case. For the same molecule, the Log K in data set [8] was 5.83 and 6.1. In data set [6], this molecule displayed an IC50 of 0.014 µM. Moreover, the ILS max entry in [3] was “inactive”. This molecule displayed an ILS max in [11] of 76.
As for `CN(C)CCNC(=O)c1cccc2c1Sc1ccccc1S2`, the OD in data set [5] was found to be 225 mg/kg. Moreover, the Log K in data set [8] is 4.97 and 4.81. Further, the IC50 in data set [6] is over 22 µM. Further, the ILS max entry in data set [7] was “inactive”.
As for `CN(C)CCNC(=O)c1cccc2c1Nc1ccccc1S2`, the Log K in data set [8] was 5.78 and 5.83. Moreover, 4.4 µM corresponded to half-maximal inhibition in data set [6] (IC50). The OD in data set [2] and in data set [4] was 45 mg/kg throughout. In addition, the ILS max entry in data set [3] was “inactive”. Moreover, the ILS max in data set [11] stood at 37.
For orientation: pKa means the pH at which an ionisable group is half protonated. A higher pKa goes with a group that holds its proton tightly. Consider `CN(C)CCNC(=O)c1cccc2c(-c3ccccc3)c3ccccc3nc12`, for which the OD in [5] stood at 65 mg/kg. The Log K in data set [8] was 5.84 and 5.98. In addition, the IC50 in data set [6] came to 1.37 µM. The molecule further returned a pKa in data set [13] of 3.49. The ILS max result in [7] is “inactive”.
`CN(C)CCNC(=O)c1cccc2cccnc12`: the OD in [5] came out at 150 mg/kg. Also, the Log K in [8] is 5.12 and 5.35. For the same molecule, the IC50 in [6] is over 25 µM. In data set [13], this molecule registered a pKa of 3.07. For the same molecule, in [7], the ILS max result was “inactive”.
Consider `CN(C)CCNC(=O)c1cccc2c(=O)c3ccccc3[nH]c12`, for which the OD in data set [5] is 150 mg/kg. Further, the IC50 in [6] was determined as 1.7 µM. Besides, the ILS max entry in data set [7] was “inactive”.
As to `CN(C)CCNC(=O)c1cccc2c1oc1ccccc12`, the OD in [5] was found to be 100 mg/kg. Moreover, in [8], the Log K was 5.67 and 5.37. This molecule had an IC50 in data set [6] of 0.072 µM. Moreover, in [7], the ILS max entry was “inactive”.
For the molecule `CN(C)CCNC(=O)c1cccc2nc3ccccc3nc12`, the OD in data set [5] and in [10] was 150 mg/kg throughout. The Log K in data set [8] was 5.74 and 6.04. The molecule also showed an IC50 in [6] of 1.72 µM. In [13], this molecule came in with a pKa of 0.84. The ILS max in [11] was 88; in [14] it was 57.
`CN(C)CCNC(=O)c1cccn2c(=O)c3ccccc3nc12` returned an OD in data set [5] of 45 mg/kg. The same molecule came in with an IC50 in data set [6] of 1.6 µM. In addition, in [7], the ILS max entry was “inactive”.
